Measurements from ChEMBL document CHEMBL4715734, “Discovery of the Potent and Selective M1 PAM-Agonist N-[(3R,4S)-3-Hydroxytetrahydro-2H-pyran-4-yl]-5-methyl-4-[4-(1,3-thiazol-4-yl)benzyl]pyridine-2-carboxamide (PF-06767832): Evaluation of Efficacy and Cholinergic Side Effects” (J Med Chem, 2016).
Changes are numbered by the printed parent chain. pEC50: −log10 of the molar value.

Columns and labels:
[1] = biological target: T1, Muscarinic acetylcholine receptor M1 (Rattus norvegicus) (UniProt P08482); experiment: Agonist activity at muscarinic M1 receptor in Sprague-Dawley rat hippocampal slice assessed as increase in CA1 spiked rates by electrophysiological analysis; conditions: filed as agonist
T1 sequence (whole entry): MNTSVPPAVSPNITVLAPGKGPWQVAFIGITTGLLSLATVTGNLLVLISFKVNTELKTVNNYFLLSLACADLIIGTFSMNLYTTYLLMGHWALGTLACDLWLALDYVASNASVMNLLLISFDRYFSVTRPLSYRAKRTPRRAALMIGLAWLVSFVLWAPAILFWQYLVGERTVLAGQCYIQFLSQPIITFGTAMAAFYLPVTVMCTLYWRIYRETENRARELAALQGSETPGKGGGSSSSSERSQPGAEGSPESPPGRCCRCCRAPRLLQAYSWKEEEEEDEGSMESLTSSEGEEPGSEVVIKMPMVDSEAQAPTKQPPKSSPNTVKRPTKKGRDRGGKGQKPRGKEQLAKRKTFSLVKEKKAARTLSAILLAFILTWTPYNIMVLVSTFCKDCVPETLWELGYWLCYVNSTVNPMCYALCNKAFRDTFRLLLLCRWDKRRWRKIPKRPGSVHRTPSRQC

[2] = Intrinsic clearance in human liver microsome; type: ADME; conditions: liver microsomes, read-out: CLH
[3] = Unbound brain concentration in CD-1 mouse at 10 mg/kg, sc measured after 2 hrs by LC-MS/MS analysis; type: ADME, organism-based; conditions: in vivo
[4] = Unbound brain concentration in […] in Sprague-Dawley rat model at 0.32 mg/kg, sc measured after 1.67 hrs; type: ADME, organism-based; conditions: in vivo
Outline: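 Randomly selected animals (N=2/dose) at the end of the rat PPI study, T = 1.67 h. Dosed subcutaneously as a suspension in 0.5% methylcellulose in water. Plasma and brain concentrations were averaged.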

[5] = Toxicity in male Beagle dog assessed as increase in blood pressure at 3 mg/kg, po observed upto 9 hrs post last dose by telemetry; type: organism-based, Canis lupus familiaris; conditions: in vivo
Outline: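 Crossover telemetry study in dogs at three oral doses (0.3, 1 and 3 mg/kg), N=4. Endpoints were blood pressure, maximum systolic left ventricular pressure, LV +dP/dt max, activity, heart rate, and RR, QT and QTc intervals, followed up to 9 h post dose.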

[6] = biological target: T2, Muscarinic acetylcholine receptor M1 (Homo sapiens) (UniProt P11229); experiment: Positive allosteric modulation of human muscarinic M1 receptor expressed in CHO cells assessed as increase in ACh-induced displacement of [3H]-NMS from M1 receptor at 10 uM by scintillation counting method relative to Ach alone; type: cell-based; conditions: filed as positive allosteric modulator
T2 sequence (whole entry): T1 sequence (whole entry) with V5A, S254T, S309P, K320R, G337A, V413I

[7] = Toxicity in dog assessed as induction of mucoid feces at 15 mg/kg, po using spray-dried dispersion formulation; type: organism-based, Canis lupus familiaris; conditions: in vivo
[8] = Unbound plasma concentration in scopolamine-induced Wistar rat model at 1 mg/kg, po measured after 1 hr; type: ADME, organism-based; conditions: in vivo
Outline: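 Plasma sampled 1 h after oral dosing in satellite animals (N=2/dose) given the same dosing solution as the water-maze study (suspension in 0.5% methylcellulose in water); unbound concentration reported as the group average.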

[9] = biological target: T3, Muscarinic acetylcholine receptor M1 (Homo sapiens, UniProt P11229); experiment: Positive allosteric modulation of muscarinic M1 receptor (unknown origin) expressed in CHO cells assessed as increase in Ach-induced accumulation of inositol phosphate accumulation measured after 30 mins by HTRF assay; type: functional, cell-based
T3 sequence (P11229 whole entry): T1 sequence (whole entry) with V5A, S254T, S309P, K320R, G337A, V413I

[10] = fAUC (0 to 24 hrs) in dog at 15 mg/kg, po using spray-dried dispersion formulation; type: ADME, organism-based, Canis lupus familiaris; conditions: in vivo
[11] = Unbound plasma concentration in scopolamine-induced Wistar rat model at 0.1 mg/kg, po measured after 1 hr; type: ADME, organism-based; conditions: in vivo
[12] = Toxicity in dog at 1 mg/kg, po using spray-dried dispersion formulation; type: organism-based, Canis lupus familiaris; conditions: in vivo
[13] = fCmax in rat at 3 mg/kg, po administered for 14 days; type: ADME, organism-based; conditions: in vivo, 336 h, time 14 day
Outline: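 2-week repeat oral dosing in rats, 0.5% methylcellulose formulation; N=4/sex/dose; doses 3, 10, 30 (males)/15 (females) mg/kg; unbound exposures reported per dose and sex.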

[14] = Ratio of AUC monkey brain to fAUC in monkey plasma; type: ADME, cell-free, Macaca mulatta; conditions: rhesus monkey, in vivo
[15] = Toxicity in dog assessed as ataxia at 45 mg/kg, po using spray-dried dispersion formulation measured after 45 mins; type: organism-based, Canis lupus familiaris; conditions: in vivo, 0.75 h
Outline: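 Dogs received single escalating oral doses as a spray-dried dispersion (10% drug loading with HPMCAS-M). The dispersion was suspended in 0.5 wt% methylcellulose/0.5 wt% HPMCAS in 20 mM tris buffer, pH 7.4. One dog per sex per dose was used, and clinical signs were recorded.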

[16] = biological target: T4, Muscarinic acetylcholine receptor M5 (Homo sapiens, UniProt P08912); experiment: Agonist activity at human recombinant muscarinic M5 receptor stably expressed in CHO cells assessed as increase in intracellular calcium level up to 10 uM incubated for 10 mins by Fluo-8AM dye based FLIPR TETRA method; type: cell-based
T4 sequence (P08912 whole entry): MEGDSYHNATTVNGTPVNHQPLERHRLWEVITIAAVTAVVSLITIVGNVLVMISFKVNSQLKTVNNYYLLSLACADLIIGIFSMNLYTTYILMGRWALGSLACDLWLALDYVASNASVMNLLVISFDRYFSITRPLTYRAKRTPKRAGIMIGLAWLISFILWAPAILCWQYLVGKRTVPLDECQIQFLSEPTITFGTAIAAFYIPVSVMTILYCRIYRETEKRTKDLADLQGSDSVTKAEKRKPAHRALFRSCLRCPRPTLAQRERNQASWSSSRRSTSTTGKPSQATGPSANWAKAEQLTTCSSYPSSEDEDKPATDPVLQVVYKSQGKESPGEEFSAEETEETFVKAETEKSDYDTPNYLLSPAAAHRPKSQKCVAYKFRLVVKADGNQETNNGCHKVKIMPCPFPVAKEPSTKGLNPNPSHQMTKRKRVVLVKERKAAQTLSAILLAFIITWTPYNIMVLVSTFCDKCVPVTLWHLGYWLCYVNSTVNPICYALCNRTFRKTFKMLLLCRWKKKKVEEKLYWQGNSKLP

Activity [1]: Dose-dependent effect
CLint scaled [2]: < 8 mL/min/kg
Drug uptake(free) [3]: 195 nM
Drug uptake(free) [4]: 4.3 nM
fold change (FC) [6]: 339
Cp(f) [8]: 19.6 nM
pEC50 [9]: 6.35
fAUC [10]: 7.765 µM·h
Cp(f) [11]: 0.9 nM
fCmax [13]: 195 nM
Ratio AUC [14]: 0.41
Activity [16]: Not Active
Compound: Cc1cnc(C(=O)N[C@H]2CCOC[C@@H]2O)cc1Cc1ccc(-c2cscn2)cc1
Activity [5]: 7 mmHg
Activity [7]: Toxic
Activity [12]: Non-Toxic
Activity [15]: Toxic
